ChEMBL document CHEMBL1255500, “Safety and pharmacokinetics of the antiorthopoxvirus compound ST-246 following repeat oral dosing in healthy adult subjects” (Antimicrob Agents Chemother, 2010)

How the values were obtained:
[1] = AUC in healthy human at 800 mg/day, po administered for 21 days measured at day 21; assay type: ADME, organism-based; conditions: plasma
Procedure, shortened: (§1)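 Healthy adult volunteers, 8 per dose group, in the nonfasted state. Each took one oral dose daily for 21 days, within 30 min after a standard light meal (400 to 450 cal, ~25% fat). Venous blood was drawn predose and postdose on days 1, 6 and 21. Plasma was stored at −70°C and assayed by validated LC-MS/MS with an analog internal standard (range 50 to 4,000 ng/ml). AUCtau and Cmax were obtained by noncompartmental analysis.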

[2] = Cmax in healthy human at 800 mg/day, po administered for 21 days measured at day 6; assay type: ADME, organism-based; design: dose 800 mg/day, route oral; conditions: in vivo; procedure, shortened: as §1
Homo sapiens [3] = experiment: Toxicity in healthy human assessed as incidence of dry mouth at 250 mg/day, po administered for 21 days; assay type: organism-based; conditions: in vivo, 504 h
Procedure, shortened: (§2)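 Randomized, double-blind, placebo-controlled escalating study; 8 active and 2 placebo subjects per dose group, oral daily dosing after a standard light meal for 21 days. Safety was followed through adverse event reporting, vital signs, physical exam, hematology, blood chemistry, urinalysis and ECGs, with clinic visits at weeks 1 to 3. Laboratory AEs were graded by DAIDS criteria. Results are the number and percentage of subjects reporting each treatment-emergent AE.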

Homo sapiens [4] = experiment: Toxicity in healthy human assessed as incidence of nausea at 400 mg/day, po administered for 21 days; assay type: organism-based; conditions: in vivo, 504 h; procedure, shortened: as §2
[5] = AUC in healthy human at 400 mg/day, po administered for 21 days measured at day 6; assay type: ADME, organism-based; conditions: plasma; procedure, shortened: as §1
[6] = Cmax in healthy human at 400 mg/day, po administered for 21 days measured at day 6; assay type: ADME, organism-based; design: dose 400 mg/day, route oral; conditions: in vivo; procedure, shortened: as §1
[7] = Half life in healthy human at 800 mg/day, po administered for 21 days measured at day 21; assay type: ADME, organism-based; conditions: in vivo
Procedure, shortened: (§3)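 Phase I randomized, double-blind, placebo-controlled escalating multiple-dose study; 8 nonfasting healthy adults per dose group, one oral dose daily within 30 min after a standard light meal (400 to 450 cal, ~25% fat) for 21 days. Plasma was sampled serially on days 1, 6 and 21 (72 h after the last dose) and stored at −70°C. ST-246 was measured by validated LC-MS/MS with an analog internal standard (plasma range 50 to 4,000 ng/ml). Parameters (AUCtau, Cmax, Tmax, t1/2) came from noncompartmental analysis.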

[8] = Half life in healthy human at 250 mg/day, po administered for 21 days measured at day 21; assay type: ADME, organism-based; conditions: in vivo
Procedure, shortened: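 Healthy nonfasted volunteers took one oral dose daily for 21 days after a standard light meal. Plasma was sampled for 72 h after the last dose on day 21 (days 21 to 24) and quantified by validated LC-MS/MS. Terminal t1/2 was derived noncompartmentally from the observed elimination rate constant (λz), and mean and median were given.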

[9] = Half life in healthy human at 400 mg/day, po administered for 21 days measured at day 21; assay type: ADME, organism-based; conditions: in vivo; procedure, shortened: as §3
[10] = AUC in healthy human at 250 mg/day, po administered for 21 days measured at day 1; assay type: ADME, organism-based; conditions: plasma; procedure, shortened: as §3
[11] = Cmax in healthy human at 250 mg/day, po administered for 21 days measured at day 1; assay type: ADME, organism-based; design: dose 250 mg/day, route oral; conditions: in vivo; procedure, shortened: as §1
Homo sapiens [12] = experiment: Toxicity in healthy human assessed as incidence of flatulence at 400 mg/day, po administered for 21 days; assay type: organism-based; conditions: in vivo, 504 h; procedure, shortened: as §2
Homo sapiens [13] = experiment: Toxicity in healthy human assessed as incidence of flatulence at 250 mg/day, po administered for 21 days; assay type: organism-based; conditions: in vivo, 504 h; procedure, shortened: as §2
Homo sapiens [14] = experiment: Toxicity in healthy human assessed as incidence of somnolence at 800 mg/day, po administered for 21 days; assay type: organism-based; conditions: in vivo, 504 h; procedure, shortened: as §2
Homo sapiens [15] = experiment: Toxicity in healthy human assessed as incidence of fatigue at 250 mg/day, po administered for 21 days; assay type: organism-based; conditions: in vivo, 504 h; procedure, shortened: as §2
Homo sapiens [16] = experiment: Toxicity in healthy human assessed as incidence of treatment-emergent adverse events at 800 mg/day, po administered for 21 days; assay type: organism-based; conditions: in vivo, 504 h; procedure, shortened: as §2
Homo sapiens [17] = experiment: Toxicity in healthy human assessed as incidence of urticaria at 250 mg/day, po administered for 21 days; assay type: organism-based; conditions: in vivo, 504 h; procedure, shortened: as §2
Homo sapiens [18] = experiment: Toxicity in healthy human assessed as incidence of nausea at 250 mg/day, po administered for 21 days; assay type: organism-based; conditions: in vivo, 504 h; procedure, shortened: as §2
[19] = Cmax in healthy human at 400 mg/day, po administered for 21 days measured at day 1; assay type: ADME, organism-based; design: dose 400 mg/day, route oral; conditions: in vivo; procedure, shortened: as §1
Homo sapiens [20] = experiment: Toxicity in healthy human assessed as incidence of abnormal eye sensation at 800 mg/day, po administered for 21 days; assay type: organism-based; conditions: in vivo, 504 h; procedure, shortened: as §2
[21] = Tmax in healthy human at 250 to 800 mg/day, po administered for 21 days measured at day 21; assay type: ADME, organism-based; conditions: in vivo; procedure, shortened: as §3
Homo sapiens [22] = experiment: Toxicity in healthy human assessed as incidence of fatigue at 800 mg/day, po administered for 21 days; assay type: organism-based; conditions: in vivo, 504 h; procedure, shortened: as §2
[23] = Cmax in healthy human at 250 mg/day, po administered for 21 days measured at day 6; assay type: ADME, organism-based; design: dose 250 mg/day, route oral; conditions: in vivo; procedure, shortened: as §1
Homo sapiens [24] = experiment: Toxicity in healthy human assessed as incidence of nausea at 800 mg/day, po administered for 21 days; assay type: organism-based; conditions: in vivo, 504 h; procedure, shortened: as §2
Homo sapiens [25] = experiment: Toxicity in healthy human assessed as incidence of dry mouth at 800 mg/day, po administered for 21 days; assay type: organism-based; conditions: in vivo, 504 h; procedure, shortened: as §2
[26] = AUC in healthy human at 400 mg/day, po administered for 21 days measured at day 21; assay type: ADME, organism-based; design: dose 400 mg/day, route oral; conditions: plasma; procedure, shortened: as §3
[27] = Tmax in healthy human at 250 to 800 mg/day, po administered for 21 days measured at day 1; assay type: ADME, organism-based; conditions: in vivo; procedure, shortened: as §3
Homo sapiens [28] = experiment: Toxicity in healthy human assessed as incidence of dry mouth at 400 mg/day, po administered for 21 days; assay type: organism-based; conditions: in vivo, 504 h; procedure, shortened: as §2
Homo sapiens [29] = experiment: Toxicity in healthy human assessed as incidence of abnormal eye sensation at 250 mg/day, po administered for 21 days; assay type: organism-based; conditions: in vivo, 504 h; procedure, shortened: as §2
Homo sapiens [30] = experiment: Toxicity in healthy human assessed as incidence of headache at 800 mg/day, po administered for 21 days; assay type: organism-based; conditions: in vivo, 504 h; procedure, shortened: as §2
[31] = Cmax in healthy human at 800 mg/day, po administered for 21 days measured at day 1; assay type: ADME, organism-based; design: dose 800 mg/day, route oral; conditions: in vivo; procedure, shortened: as §1
Homo sapiens [32] = experiment: Toxicity in healthy human assessed as incidence of headache at 250 mg/day, po administered for 21 days; assay type: organism-based; conditions: in vivo, 504 h; procedure, shortened: as §2
Homo sapiens [33] = experiment: Toxicity in healthy human assessed as incidence of somnolence at 250 mg/day, po administered for 21 days; assay type: organism-based; conditions: in vivo, 504 h; procedure, shortened: as §2
[34] = AUC in healthy human at 250 mg/day, po administered for 21 days measured at day 21; assay type: ADME, organism-based; conditions: plasma; procedure, shortened: as §1
[35] = Cmax in healthy human at 400 mg/day, po administered for 21 days measured at day 21; assay type: ADME, organism-based; conditions: in vivo; procedure, shortened: as §3
Homo sapiens [36] = experiment: Toxicity in healthy human assessed as incidence of urticaria at 800 mg/day, po administered for 21 days; assay type: organism-based; conditions: in vivo, 504 h; procedure, shortened: as §2
Homo sapiens [37] = experiment: Toxicity in healthy human assessed as incidence of somnolence at 400 mg/day, po administered for 21 days; assay type: organism-based; conditions: in vivo, 504 h; procedure, shortened: as §2
[38] = AUC in healthy human at 400 mg/day, po administered for 21 days measured at day 1; assay type: ADME, organism-based; conditions: plasma; procedure, shortened: as §3
Homo sapiens [39] = experiment: Toxicity in healthy human assessed as incidence of urticaria at 400 mg/day, po administered for 21 days; assay type: organism-based; conditions: in vivo, 504 h; procedure, shortened: as §2
Homo sapiens [40] = experiment: Toxicity in healthy human assessed as incidence of headache at 400 mg/day, po administered for 21 days; assay type: organism-based; conditions: in vivo, 504 h; procedure, shortened: as §2
Homo sapiens [41] = experiment: Toxicity in healthy human assessed as incidence of flatulence at 800 mg/day, po administered for 21 days; assay type: organism-based; conditions: in vivo, 504 h; procedure, shortened: as §2
[42] = AUC in healthy human at 800 mg/day, po administered for 21 days measured at day 6; assay type: ADME, organism-based; conditions: plasma; procedure, shortened: as §1
[43] = AUC in healthy human at 250 mg/day, po administered for 21 days measured at day 6; assay type: ADME, organism-based; conditions: plasma; procedure, shortened: as §1
[44] = Tmax in healthy human at 250 to 800 mg/day, po administered for 21 days measured at day 6; assay type: ADME, organism-based; conditions: in vivo; procedure, shortened: as §3
Homo sapiens [45] = experiment: Toxicity in healthy human assessed as incidence of treatment-emergent adverse events at 250 mg/day, po administered for 21 days; assay type: organism-based; conditions: in vivo, 504 h; procedure, shortened: as §2
[46] = AUC in healthy human at 800 mg/day, po administered for 21 days measured at day 1; assay type: ADME, organism-based; conditions: plasma; procedure, shortened: as §1
Homo sapiens [47] = experiment: Toxicity in healthy human assessed as incidence of abnormal eye sensation at 400 mg/day, po administered for 21 days; assay type: organism-based; conditions: in vivo, 504 h; procedure, shortened: as §2
Homo sapiens [48] = experiment: Toxicity in healthy human assessed as incidence of fatigue at 400 mg/day, po administered for 21 days; assay type: organism-based; conditions: in vivo, 504 h; procedure, shortened: as §2

## O=C(NN1C(=O)[C@@H]2[C@@H]3C=C[C@@H]([C@H]4C[C@@H]34)[C@@H]2C1=O)c1ccc(C(F)(F)F)cc1 [TECOVIRIMAT]
[1]
  AUC at 504 h: 22700 ng·h/mL
[2]
  Cmax: 2340 ng/mL
Homo sapiens [3]
  Activity: 0%
Homo sapiens [4]
  Activity: 0%
[5]
  AUC at 504 h: 15400 ng·h/mL
[6]
  Cmax: 1300 ng/mL
[7]
  half-life: 1240 min
[8]
  half-life: 1130 min
[9]
  half-life: 1190 min
[10]
  AUC at 504 h: 9100 ng·h/mL
[11]
  Cmax: 985 ng/mL
Homo sapiens [12]
  Activity: 0%
Homo sapiens [13]
  Activity: 0%
Homo sapiens [14]
  Activity: 12.5%
Homo sapiens [15]
  Activity: 12.5%
Homo sapiens [16]
  Activity: 62.5%
Homo sapiens [17]
  Activity: 0%
Homo sapiens [18]
  Activity: 0%
[19]
  Cmax: 1390 ng/mL
Homo sapiens [20]
  Activity: 12.5%
[21]
  Tmax: 2.67 h
Homo sapiens [22]
  Activity: 0%
[23]
  Cmax: 1210 ng/mL
Homo sapiens [24]
  Activity: 12.5%
Homo sapiens [25]
  Activity: 12.5%
[26]
  AUC at 504 h: 16200 ng·h/mL
[27]
  Tmax: 2.88 h
Homo sapiens [28]
  Activity: 0%
Homo sapiens [29]
  Activity: 0%
Homo sapiens [30]
  Activity: 25%
[31]
  Cmax: 2280 ng/mL
Homo sapiens [32]
  Activity: 37.5%
Homo sapiens [33]
  Activity: 0%
[34]
  AUC at 504 h: 10100 ng·h/mL
[35]
  Cmax: 1460 ng/mL
Homo sapiens [36]
  Activity: 0%
Homo sapiens [37]
  Activity: 0%
[38]
  AUC at 504 h: 13100 ng·h/mL
Homo sapiens [39]
  Activity: 0%
Homo sapiens [40]
  Activity: 0%
Homo sapiens [41]
  Activity: 25%
[42]
  AUC at 504 h: 23400 ng·h/mL
[43]
  AUC at 504 h: 11900 ng·h/mL
[44]
  Tmax: 2.63 h
Homo sapiens [45]
  Activity: 75%
[46]
  AUC at 504 h: 21000 ng·h/mL
Homo sapiens [47]
  Activity: 0%
Homo sapiens [48]
  Activity: 0%
